The values below come from ChEMBL document CHEMBL4257441, “Protection effect of intracellular melanin from Lachnum YM156 and Haikunshenxi capsule combination on adenine-induced chronic renal failure in mice” (Medchemcomm, 2017).

In assay [1] the test system is Mus musculus. Briefly: Protective effect against adenine-induced chronic renal failure in ig dosed Kunming mouse assessed as increase in total protein levels in serum administered as qd for 4 successive weeks with haikunshenxi capsule by coomassie brilliant blue method. The class given is functional, organism-based. In a few lines: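 Adenine-fed CRF model in male Kunming mice (20 ± 5 g) housed at 18–20 °C on a 12 h light/dark cycle. Oral dosing at 100 or 200 mg kg–1, with or without Haikunshenxi capsule; ten mice per group. Serum creatinine, BUN, total protein and albumin measured, each group compared with the model group.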

For assay [2], the system named is Mus musculus. Briefly: Protective effect against adenine-induced chronic renal failure in Kunming mouse assessed as weight growth rate at 200 mg/kg, ig qd administered for 4 successive weeks with haikunshenxi capsule measured 24 hrs post last dose (reference value: 32.42 +/- 1.43%). It is filed as functional. In a few lines:
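Male Kunming mice (20 ± 5 g) kept on a 12 h light/dark cycle at 18–20 °C on a standard diet. CRF induced by chronic dietary adenine. Test material given orally at 100 or 200 mg kg–1, alone or with Haikunshenxi capsule, alongside normal, model and capsule-only groups; ten mice per group. Weight growth rate recorded in %, kidney index in mg g–1.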

The subject of assay [3] is Mus musculus. Put plainly: Protective effect against adenine-induced chronic renal failure in Kunming mouse assessed as kidney index at 100 mg/kg, ig qd administered for 4 successive weeks measured 24 hrs post last dose (reference value: 1.94 +/- 0.03 mg/g). The class given is functional. In outline: (§1)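 Male Kunming mice (20 ± 5 g) were housed on a 12 h light/dark cycle at 18–20 °C. Chronic renal failure was induced by long-term dietary adenine. The melanin was given orally at 100 or 200 mg kg–1, alone or with Haikunshenxi capsule as positive drug, with ten mice per group. Weight growth rate (%) and kidney index (mg g–1) were recorded.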

For assay [4], the system named is Mus musculus. Briefly: Protective effect against adenine-induced chronic renal failure in Kunming mouse assessed as kidney index at 200 mg/kg, ig qd administered for 4 successive weeks with haikunshenxi capsule measured 24 hrs post last dose (reference value: 1.94 +/- 0.03 mg/g). The class given is functional. In outline: as §1
Assay [5] relates to Mus musculus. Put plainly: Protective effect against adenine-induced chronic renal failure in Kunming mouse assessed as nephridial TNF-alpha levels at 100 mg/kg, ig qd administered for 4 successive weeks with haikunshenxi capsule (reference value: 250.15 +/- 8.10 pg/ml). The class given is functional.
Assay [6] deals with Mus musculus. Put plainly: Protective effect against adenine-induced chronic renal failure in Kunming mouse assessed as nephridial IL-1beta levels at 200 mg/kg, ig qd administered for 4 successive weeks (reference value: 18.34 +/- 0.25 pg/ml). It is filed as functional.
Assay [7] has as its system Mus musculus. Put plainly: Protective effect against adenine-induced chronic renal failure in Kunming mouse assessed as nephridial iNOS levels at 100 mg/kg, ig qd administered for 4 successive weeks with haikunshenxi capsule (reference value: 1.98 +/- 0.12 U/mg). The class given is functional.
The test system of assay [8] is Mus musculus. Briefly: Protective effect against adenine-induced chronic renal failure in ig dosed Kunming mouse assessed as decrease in nephridial iNOS levels administered as qd for 4 successive weeks. It is filed as functional, organism-based. In outline:
(§2)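 CRF model made by chronic dietary adenine in male Kunming mice (20 ± 5 g); oral dosing at 100 or 200 mg kg–1, alone or with Haikunshenxi capsule; ten mice per group. Kidney tissue TNF-α, IL-1β and IL-6 measured as pg per mg protein, and iNOS activity as U mg–1 protein.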

Assay [9] deals with Mus musculus. Briefly: Protective effect against adenine-induced chronic renal failure in ig dosed Kunming mouse assessed as decrease in nephridial TNF-alpha levels administered as qd for 4 successive weeks with haikunshenxi capsule. It is filed as functional, organism-based. In a few lines: as §2
The subject of assay [10] is Mus musculus. Briefly: Protective effect against adenine-induced chronic renal failure in Kunming mouse assessed as reduction in number of adenine crystals in kidney at 200 mg/kg, ig qd administered for 4 successive weeks by haematoxylin and eosin dye-based optical microscopic method. It is filed as functional, organism-based. In outline: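 Kidneys were taken from male Kunming mice given an adenine diet plus oral melanin (100 or 200 mg kg–1), with or without Haikunshenxi capsule, ten per group. Histological sections were examined at 400× for glomeruli, tubules, adenine crystals, tubular atrophy and interstitial fibrosis.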

Activity calls are given as the source filed them. No cut-off for these calls is given here.

As for `Cc1c(=O)c(=O)c2c3c[nH]c4c(C)c(=O)c(=O)c(c5c[nH]c1c52)c43`, the Activity result in the assay on Mus musculus [1] is “Dose-dependent effect”; with Mus musculus [2], 56.64%; in the assay on Mus musculus [3], 1.72 mg/g; in the assay with Mus musculus [4] it was 1.13 mg/g; with Mus musculus [5], 98.13 pg/mL; with Mus musculus [6], 16.03 pg/mL. For the same compound, the Activity is 0.79 U/mg in the assay on Mus musculus [7], “Dose-dependent effect” with Mus musculus [8] and “Dose-dependent effect” with Mus musculus [9]. In the assay with Mus musculus [10], the result was Active.
